# High-throughput results from PubChem.
# NR2E3 ag-1 – activates human photoreceptor nuclear receptor NR2E3. actives 0.12% (n = 320,000). GST-NR2E3/biotin-RetCOR TR-FRET, 1536-well. inhibition of corepressor binding, % at 4.78 µM;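 active = percent inhibition above the cutoff of mean plus 3 SD of all tested compounds, set per screening campaign, cut at about 20% in these data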;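 also: 0% = DMSO wells and 100% = biotin wells as full block of FRET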
#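 Format: 1536-well format; test system: GST-NR2E3 and biotin-RetCOR proteins; read-out basis: percent inhibition of TR-FRET ratio; timing: 5 h incubation at 4 °C; detection: time-resolved FRET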
# Neddylation inh – cullin neddylation inhibition; P61081+Q13564; TR-FRET cullin neddylation, biochemical; calls only at 25 µM; actives 0.58% (n = 360,000); AID 651699; in the data active = inhibition above about 36%
# PG9 binder – small molecules binding HIV-1 gp120 antibody PG9 | TR-FRET gp120-PG9 antibody binding | inhibition, % at 6.7 µM | actives 0.43% (n = 360,000) | AID 624416; in the data active = inhibition above about 8.5%
# NR2E3 ag-2 – human photoreceptor-specific nuclear receptor agonism | Q9Y5X4 | CHO-S Gal4-NCOR/VP16-NR2E3 two-hybrid, luciferase | inhibition of corepressor binding, % at 3.98 µM | actives 0.35% (n = 360,000);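 active = inhibition above the mean of all tested compounds plus 3 SD, cut at about 70% in these data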;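 also: 0% = DMSO with NR2E3 transfected cells and 100% = cells lacking NR2E3 construct; higher means lower luciferase signal from less NR2E3 corepressor binding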
# Rev-erbA mod – modulators of human Rev-erb alpha DNA binding; Rev-erbα–FITC-DNA binding, fluorescence polarization, 90 min; activity, % at 10 µM; actives 0.79% (n = 370,000); AID 1259318;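 active = activity above about 14%, limit read from the data; passing the limit was not always enough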;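 also: 0% = DMSO wells with 35 nM protein and 100% = DMSO wells with 750 nM protein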
# NR1D1 mod conf – Rev-erb alpha (human) modulation, hit confirmation. actives 61% (n = 3,000). shares compounds with Rev-erbA mod. activation, % at 25 µM. Rev-erb alpha FITC-DNA binding, fluorescence polarization, 90 min;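 active = activation at or above a set limit, or at least 3 SD above the negative control mean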;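 also: 0% = 35 nM protein with DMSO and 100% = 750 nM protein high control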
# RORg DNA counter – affects RORgamma DNA binding in a Rev-erb alpha counter-screen. purified RORgamma protein-FITC-DNA binding, fluorescence polarization. IC50, µM. actives 8% (n = 910). shares compounds with Rev-erbA mod;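 active = Compounds whose fitted half-maximal concentration for disrupting protein-DNA binding is below 10 micromolar; the record names Rev-erb in its text, so the target is in doubt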
# * hit, by the source's call; i = inactive; x = not tested or not shown; + = active, no number. An excerpt weighted towards active compounds, which were near 2% of everything screened.
SMILES,NR2E3 ag-1,Neddylation inh,PG9 binder,NR2E3 ag-2,Rev-erbA mod,NR1D1 mod conf,others
O=C(Nc1ccc(Oc2ccccc2)cc1)c1cnc2n(c1=O)CCS2,-2.3,i,1.7,20.5,16.3,x,
COc1cc2c3nnc(-c4ccccc4)c-3cn(Cc3ccc(F)cc3)c2cc1OC,-0.3,x,0.1,9.2,23.0*,0.1,
O=c1[nH][nH]c(-c2ccccc2O)c1C(C[N+](=O)[O-])c1ccc(Br)cc1 (stereo not given),-0.6,i,-1.7,-22.0,3.3,x,
CCOc1cc2[nH]c(=S)n(CCC(=O)NCc3ccco3)c(=O)c2cc1OCC,-0.4,i,1.6,3.5,27.3*,-0.7,
Cc1cc(NC(=O)CSc2nc3cc(C)c(C)cc3cc2C)no1,-0.3,i,-2.1,-4.5,85.4*,47.8*,RORg DNA counter=>40
Cc1c2ccccc2cc[n+]1CCCS(=O)(=O)[O-],0.6,i,-1.0,12.1,0.3,x,
COc1cccc(-c2nnc3n2N=C(c2ccc(Cl)cc2)CS3)c1,x,x,x,x,-3.5,x,
N#Cc1c(-c2ccccc2F)cc(C2CC2)nc1SCC(=O)c1cccs1,-1.8,i,-4.8,-16.7,40.1*,27.9*,
COc1ccc(S(=O)(=O)N2CCCCCC2)cc1C(=O)Nc1ccccn1,-6.3,i,0.5,3.9,46.5*,15.0,
COc1ccc2c(c1C(=O)/C=C/c1ccccc1)OC(C)(C)C=C2,x,x,x,x,-8.0,x,
COc1cccc2oc3cc(C#CC4(O)CCCCC4)ccc3c(=O)c12,5.9,x,-1.5,-40.5,-5.0,x,
CN(C)S(=O)(=O)c1ccc(C(=O)OCC(=O)c2csc(N3CCCCC3)n2)cc1,2.9,i,-1.1,-24.8,23.7*,10.6,
O=C(NCCc1ccccc1)OCc1cn(-c2c(F)cccc2F)nn1,x,x,x,x,-1.9,x,
Cc1ccc(N2C(=O)c3cccc4c(N)ccc(c34)C2=O)c2cccnc12,-0.6,i,-0.8,-22.9,125.7*,131.2*,
O=S(=O)(c1cccc2nsnc12)N1CCNCC1,1.7,i,-0.6,-31.5,24.9*,-5.0,
Cc1oc2cc3oc(=O)c(CCC(=O)NC4CC4)c(C)c3cc2c1C,-0.2,i,-0.3,22.4,5.8,x,
CC(COc1cccc(Cl)c1)CN1CCC(C(O)(c2ccccc2)c2ccccc2)CC1 (stereo not given),x,x,x,x,-0.1,x,
FC(F)(F)c1ccccc1Cc1c(-c2cccc(Br)c2)nc2ccc(Br)cn12,x,i,1.4,-7.3,15.8,x,
Cc1onc(-c2c(F)cccc2Cl)c1C(=O)Nc1sc2c(c1C#N)CCC(C(C)(C)C)C2 (stereo not given),1.6,i,-1.8,11.7,26.8*,19.6*,
Cc1ccccc1Cn1cc(S(=O)(=O)c2ccc(C(C)C)cc2)c(=O)c2cc3c(cc21)OCO3,3.8,i,0.1,-25.9,40.3*,21.3*,
COc1ccc(OC)c(CN2C(=O)CCCCC2(C)c2nnnn2C2CCCC2)c1 (stereo not given),x,x,x,x,2.7,x,
CSc1nnc2c3ccccc3n(Cc3ccccc3)c2n1,1.8,i,1.0,-1.0,21.7*,24.0*,
CCCCN1CC(C)(C)Oc2cccc(F)c2S1(=O)=O,x,i,-0.7,-17.4,1.4,x,
CCCC(C)NC(=O)CC1Oc2ccccc2NC1=O (stereo not given),x,x,x,x,-3.6,x,
COc1ccc(C=Nn2c(-c3n[nH]c4c3CCC4)n[nH]c2=S)cc1OCc1ccccc1,x,x,x,x,1.3,x,
COc1cccc(N=c2oc3ccccc3cc2-c2nc3ccccc3[nH]2)c1,-1.3,+,1.8,-129.8,x,x,
O=C(Nc1cccc(C(F)(F)F)c1)OC1CC2CC1[C@H]1CCCCN1[C@H]2Cc1ccccc1 (stereo not given in full),x,x,x,x,10.6,x,
Cc1ccc(S(=O)(=O)N(C)c2ccc(OCC(=O)Nc3nc4c(ccc5ccccc54)s3)cc2)cc1,-0.6,i,-2.0,-36.3,24.4*,26.9*,
COc1ccc(-c2cc(C(=O)Nc3sc4c(c3C#N)CCCC4)c3ccccc3n2)cc1,-3.3,x,-1.1,-24.6,0.1,x,
